In brackets after ≈: the same amount, converted by molar mass.

In general, logD refers to the decadic logarithm of the distribution of all forms, ionised or not, between an organic phase and buffer at a given pH. A lower logD goes with a more hydrophilic compound. In general, IC50 refers to the point on the concentration scale where inhibition reaches its midpoint. What is called solubility is how much of the substance goes into solution per volume. Read a low solubility as a poorly soluble substance.

Series [1] can be described thus: Lipophilicity, log D of compound at 7.4 by LC-MS analysis. It counts as physicochemical. To be noted: pH 7.4. Summed up:
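ChromlogD at pH 7.4: retention time on an LCMS system with an aqueous mobile phase, converted to lipophilicity with a calibration curve.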

The target in series [2] is T1, Mucosa-associated lymphoid tissue lymphoma translocation protein 1 (Homo sapiens, UniProt Q9UDY8).
T1 sequence (Q9UDY8 whole entry): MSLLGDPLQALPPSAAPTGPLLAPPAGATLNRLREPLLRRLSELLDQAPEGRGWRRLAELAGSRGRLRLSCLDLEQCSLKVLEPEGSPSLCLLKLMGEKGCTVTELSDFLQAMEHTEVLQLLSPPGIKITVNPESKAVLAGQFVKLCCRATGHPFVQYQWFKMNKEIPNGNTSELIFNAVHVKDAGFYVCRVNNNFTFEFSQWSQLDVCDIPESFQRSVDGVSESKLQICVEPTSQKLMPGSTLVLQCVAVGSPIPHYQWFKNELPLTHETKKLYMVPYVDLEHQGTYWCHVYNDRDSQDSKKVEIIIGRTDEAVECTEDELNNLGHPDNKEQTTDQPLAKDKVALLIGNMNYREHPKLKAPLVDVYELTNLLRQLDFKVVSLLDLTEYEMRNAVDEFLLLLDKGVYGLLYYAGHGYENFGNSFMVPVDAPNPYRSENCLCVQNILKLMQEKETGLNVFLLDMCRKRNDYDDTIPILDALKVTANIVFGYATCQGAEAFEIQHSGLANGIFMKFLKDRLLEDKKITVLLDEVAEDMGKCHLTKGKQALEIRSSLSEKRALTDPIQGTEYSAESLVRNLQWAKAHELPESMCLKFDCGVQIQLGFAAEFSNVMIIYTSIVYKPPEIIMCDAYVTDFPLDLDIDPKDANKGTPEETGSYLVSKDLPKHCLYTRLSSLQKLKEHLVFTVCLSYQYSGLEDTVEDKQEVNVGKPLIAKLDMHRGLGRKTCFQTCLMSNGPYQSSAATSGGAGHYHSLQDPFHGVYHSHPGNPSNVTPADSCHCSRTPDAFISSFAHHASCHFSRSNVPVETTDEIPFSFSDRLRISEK
The series is described as follows: Inhibition of human MALT1 assessed as cleavage of substrate using fluorescent labeled Ac-LRSR-Rh110 peptide as substrate incubated for 30 mins followed by substrate addition and measured after 3 to 4 hrs by FRET assay. Summed up: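 Fluorogenic MALT1 cleavage assay with the tetrapeptide LRSR carrying rhodamine 110 and a non-fluorescent quencher; signal read as FRET. Horseradish peroxidase and resazurin redox counter-assays used to exclude artefacts. Values are the mean of at least three independent measurements, with standard deviation.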

Series [3] in a line: Metabolic stability in human liver microsomes assessed as intrinsic clearance by LC-MS/MS analysis. It counts as ADME, Microsome. To be noted: read-out: CLH. Summed up:
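Human liver microsomes, compound incubated; intrinsic clearance from disappearance of the parent compound over time.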
A general note: Liver microsomes are vesicles of endoplasmic reticulum, rich in cytochrome P450 enzymes.

Series [4] has as its target T1, Mucosa-associated lymphoid tissue lymphoma translocation protein 1. As to the kind of experiment: Inhibition of human MALT1 in human MCF7 cells assessed as MALT1 mediated cleavage of human A20 in cytosol by fluorescence microscopy. It counts as subcellular. Summed up:
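Cellular MALT1 activity in MCF7 cells, read as inhibition of MALT1-mediated cleavage of human A20.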

Series [5] in a line: Metabolic stability in rat hepatocyte assessed as intrinsic clearance by LC-MS/MS analysis. To be noted: hepatocytes. Type of series: ADME, cell-based. The essentials: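 Rat hepatocytes, compound incubated; intrinsic clearance (per 10⁶ cells) from disappearance of the parent compound over time.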
Series [6] in a line: Solubility of compound in PBS at pH 7.4 incubated for 20 to 24 hrs under shaking condition by LC-MS analysis. Type of series: physicochemical. The conditions noted are these: time 20-24 hrs. The essentials: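 Dried-DMSO solubility: 10 mM DMSO stock dried down, residue resolubilized in 0.1 M phosphate buffer, pH 7.4.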

In turn, `FC(F)(F)c1nccc(N[C@]23CC[C@](Nc4ccc5nnc(Cl)n5n4)(CC2)CC3)n1` yielded a logD in series [1] of 3. For the same compound, the IC50 in series [2] is 4.2 µM. Also, the microsomal CLint in series [3] is 11 µL/min/mg.
For `FC(F)(F)c1nccc(N2CCC(CNc3ccc4nnc(Cl)n4n3)CC2)n1` the same measures were 2.8, 6.1 µM and 37 µL/min/mg.
For `FC(F)(F)c1nccc(N[C@H]2CC[C@@H](Nc3ccc4ncc(Cl)n4n3)CC2)n1` the same measures were 4.3, 0.4 µM and 9.9 µL/min/mg.
For `FC(F)(F)c1nccc(N2CCC(Nc3ccc4nnc(Cl)n4n3)CC2)n1` the same measures were 2.9, above 50 µM and 50 µL/min/mg.
On to `FC(F)(F)c1cccc(N[C@H]2CC[C@@H](Nc3ccnc(C(F)(F)F)n3)CC2)c1`, for which the logD in series [1] was above 5.3. The IC50 in series [2] worked out at 1.8 µM. Moreover, the microsomal CLint in series [3] stood at 7.5 µL/min/mg.
For `Clc1nnc2ccc(N[C@H]3CC[C@@H](Nc4ccncn4)CC3)nn12` the same measures were 0.7, 31 µM and 25 µL/min/mg.
In the same order, the values of `FC(F)(F)c1nccc(N[C@H]2CC[C@@H](Nc3cnc4ccccc4c3)CC2)n1` are 4.6, 7.2 µM and 5.2 µL/min/mg.
In series [1], `FC(F)(F)c1nccc(N[C@H]2C[C@@H](CNc3ccc4nnc(Cl)n4n3)C2)n1` gave a logD of 2.5. Also, the IC50 in series [2] was determined as 17 µM. Moreover, the microsomal CLint in series [3] amounted to 36 µL/min/mg.
For `FC(F)(F)c1cc(N[C@H]2CC[C@@H](Nc3ccc4nnc(Cl)n4n3)CC2)ccn1` the same measures were 2.9, 1.5 µM and 11 µL/min/mg.
In the same order, the values of `FC(F)(F)c1nccc(NC2CCN(c3ccc4nnc(Cl)n4n3)CC2)n1` are 2.6, 6.1 µM and 50 µL/min/mg.
In the same order, the values of `FC(F)(F)c1cccc(N[C@H]2CC[C@@H](Nc3ccc4nnc(Cl)n4n3)CC2)c1` are 5.2, 1.4 µM and 9.2 µL/min/mg.
As to `CSc1nnc2ccc(N[C@H]3CC[C@@H](Nc4ccnc(C(F)(F)F)n4)CC3)nn12`, the logD in series [1] is 2.8. In addition, the figures for the half-inhibitory concentration (IC50) in series [2] and in series [4] were 0.8 µM and 5.9 µM, respectively. For the same compound, in series [3], the microsomal CLint was 29 µL/min/mg.
With `COc1ncc(N[C@H]2CC[C@@H](Nc3ccc4nnc(Cl)n4n3)CC2)cc1Cl`, the logD in series [1] stood at 3.8. Moreover, in series [2], the IC50 was determined as 0.6 µM. Besides, the microsomal CLint in series [3] was below 3 µL/min/mg.
As for `FC(F)(F)c1nccc(O[C@H]2CC[C@@H](Nc3ccc4nnc(Cl)n4n3)CC2)n1`, the logD in series [1] is 3.7. Also, in series [2], the IC50 was 1.2 µM. Also, the microsomal CLint in series [3] is below 3 µL/min/mg.
For `FC(F)(F)c1nccc(NCC2CCN(c3ccc4nnc(Cl)n4n3)CC2)n1` the same measures were 2.7, 23 µM and 31 µL/min/mg.
For `FC(F)(F)c1nccc(N[C@H]2CC[C@@H](Nc3ccnc(C(F)(F)F)n3)CC2)n1`, the logD in series [1] came out at 4.3. The IC50 in series [2] turned out to be 2.2 µM. Also, in series [3], the microsomal CLint was below 3 µL/min/mg. Besides, the CLH in series [5] is listed as < 1 10^-6uL/min. This compound had a solubility in series [6] of 37 µM (≈ 15 µg/mL).
With `FC(F)(F)c1nccc(N[C@@H]2CC[C@H](Nc3ccc4nnc(Cl)n4n3)C2)n1` (racemic), the logD in series [1] is 3.4. In addition, the IC50 in series [2] worked out at 1.1 µM. The microsomal CLint in series [3] is 17 µL/min/mg.
`Cc1nnc2ccc(N[C@H]3CC[C@@H](Nc4ccnc(C(F)(F)F)n4)CC3)nn12`: in series [1], the log distribution coefficient (logD) was 2.3. In addition, the 50% inhibitory concentration (IC50) in series [2] is 4.7 µM. Besides, the microsomal CLint in series [3] was below 3 µL/min/mg.
`FC(F)(F)c1nccc(N[C@H]2CC[C@@H](Nc3ccc4nnc(C5CC5)n4n3)CC2)n1`: the logD in series [1] was 4.5. In series [2], the half-maximal inhibitory concentration (IC50) worked out at 4.5 µM. In addition, in series [3], the microsomal CLint is below 3 µL/min/mg.
For `FC(F)(F)c1nccc(N[C@H]2CC[C@@H](Nc3ncnc4sccc34)CC2)n1` the same measures were 2.9, 5 µM and 22 µL/min/mg.
For `CN(c1ccnc(C(F)(F)F)n1)[C@H]1CC[C@@H](Nc2ccc3nnc(Cl)n3n2)CC1` the same measures were 3.6, 1.1 µM and 18 µL/min/mg.
In the same order, the values of `FC(F)(F)c1nccc(N[C@H]2CC[C@@H](Nc3ccc4nnc(C(F)(F)F)n4n3)CC2)n1` are 3.8, 1.8 µM and below 3 µL/min/mg.
The compound `FC(F)(F)c1nccc(N[C@H]2CC[C@@H](Nc3ccc4nnc(Br)n4n3)CC2)n1` gave a logD in series [1] of 2.9. The IC50 came out at 1.1 µM in series [2] and 6.1 µM in series [4]. In series [3], the microsomal CLint was below 3 µL/min/mg.
`Nc1nnc2ccc(N[C@H]3CC[C@@H](Nc4ccnc(C(F)(F)F)n4)CC3)nn12`: the logD in series [1] was 1.4. Further, in series [2], the IC50 was determined as 26 µM. Besides, in series [3], the microsomal CLint is below 3 µL/min/mg.
In the same order, the values of `FC(F)(F)c1nccc(N[C@H]2CC[C@@H](Nc3ccncn3)CC2)n1` are 1.9, above 50 µM and 18 µL/min/mg.
For `FC(F)(F)c1nccc(N[C@H]2CC[C@@H](Nc3ccc4nncn4n3)CC2)n1` the same measures were 1.7, 35 µM and below 3 µL/min/mg.
`FC(F)(F)c1nccc(N2CCN(c3ccc4nnc(Cl)n4n3)CC2)n1` came in with a logD in series [1] of 2.4. Moreover, in series [2], the IC50 is above 50 µM. In addition, in series [3], the microsomal CLint was below 3 µL/min/mg.
In the same order, the values of `FC(F)(F)c1nccc(N[C@H]2C[C@@H](Nc3ccc4nnc(Cl)n4n3)C2)n1` are 2.2, above 50 µM and 6.9 µL/min/mg.
Turning to `FC(F)(F)c1nccc(N[C@H]2CC[C@@H](Oc3ccc4nnc(Cl)n4n3)CC2)n1`, in series [1], the logD was found to be 3.5. Further, the IC50 in series [2] is 7.2 µM. Besides, in series [3], the microsomal CLint is below 3 µL/min/mg.
In the same order, the values of `FC(F)(F)c1nccc(NC[C@H]2C[C@@H](Nc3ccc4nnc(Cl)n4n3)C2)n1` are 2.5, 18 µM and 23 µL/min/mg.
For `FC(F)(F)c1nccc(N[C@H]2CC[C@@H](Nc3ccc4cnccc4n3)CC2)n1` the same measures were 2.8, 7.5 µM and 26 µL/min/mg.
For `CN(c1ccc2nnc(Cl)n2n1)[C@H]1CC[C@@H](Nc2ccnc(C(F)(F)F)n2)CC1` the same measures were 3.5, 0.5 µM and 12 µL/min/mg.
